Results on one compound are retold here after ChEMBL document CHEMBL1127543, “Dual angiotensin converting enzyme/thromboxane synthase inhibitors” (J Med Chem, 1994).

pIC50: −log10 of the molar value. Calls of active or inactive are those of the source. The rule behind the calls is not given here.

By pIC50 is commonly meant the IC50 on a negative log10 scale, so that one unit is a factor of ten. A higher pIC50 goes with a small IC50. Broadly, the inhibition in vivo is the share of the control response that was lost under treatment. Low values mean little suppression, high ones strong suppression.

Assay [1] addresses T1, Angiotensin-converting enzyme (Oryctolagus cuniculus, UniProt P12822).
T1 sequence (P12822 whole entry): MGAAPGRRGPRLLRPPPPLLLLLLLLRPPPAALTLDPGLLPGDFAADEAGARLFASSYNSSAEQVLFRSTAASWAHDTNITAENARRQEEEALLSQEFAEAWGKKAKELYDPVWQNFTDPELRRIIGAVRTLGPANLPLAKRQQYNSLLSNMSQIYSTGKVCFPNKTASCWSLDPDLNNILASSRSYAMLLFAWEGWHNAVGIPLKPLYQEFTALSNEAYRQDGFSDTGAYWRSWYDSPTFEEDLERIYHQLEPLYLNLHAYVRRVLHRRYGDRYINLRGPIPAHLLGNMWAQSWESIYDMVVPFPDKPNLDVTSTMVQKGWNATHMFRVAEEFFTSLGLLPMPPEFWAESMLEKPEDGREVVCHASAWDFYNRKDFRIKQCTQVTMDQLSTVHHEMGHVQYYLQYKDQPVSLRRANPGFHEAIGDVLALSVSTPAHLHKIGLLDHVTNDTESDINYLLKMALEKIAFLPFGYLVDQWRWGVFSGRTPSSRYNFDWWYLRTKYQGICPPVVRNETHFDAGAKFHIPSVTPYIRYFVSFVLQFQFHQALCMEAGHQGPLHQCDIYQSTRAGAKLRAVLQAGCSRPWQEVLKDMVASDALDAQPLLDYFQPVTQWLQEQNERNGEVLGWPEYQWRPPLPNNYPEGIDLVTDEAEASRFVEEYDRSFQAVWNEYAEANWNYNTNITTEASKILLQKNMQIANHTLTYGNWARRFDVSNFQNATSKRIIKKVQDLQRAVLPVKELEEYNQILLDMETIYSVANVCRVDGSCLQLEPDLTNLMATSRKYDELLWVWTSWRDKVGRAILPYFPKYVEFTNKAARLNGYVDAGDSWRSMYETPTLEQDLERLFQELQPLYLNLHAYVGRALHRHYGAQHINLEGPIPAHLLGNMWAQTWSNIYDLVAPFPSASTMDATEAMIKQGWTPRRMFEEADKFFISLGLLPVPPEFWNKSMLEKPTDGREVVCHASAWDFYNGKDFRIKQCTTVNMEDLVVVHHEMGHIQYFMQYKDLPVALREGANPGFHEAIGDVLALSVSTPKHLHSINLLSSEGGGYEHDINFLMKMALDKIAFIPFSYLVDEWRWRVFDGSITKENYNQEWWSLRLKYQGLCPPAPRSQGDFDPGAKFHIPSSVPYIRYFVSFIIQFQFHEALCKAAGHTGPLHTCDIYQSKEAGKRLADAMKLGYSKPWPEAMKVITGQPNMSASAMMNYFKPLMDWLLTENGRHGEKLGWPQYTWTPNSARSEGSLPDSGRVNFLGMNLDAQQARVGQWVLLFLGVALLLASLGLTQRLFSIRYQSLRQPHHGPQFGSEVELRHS
In words: Tested for 50% inhibition of Angiotensin converting enzyme(ACE) obtained from rabbit lung (in vitro). Summed up:
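ACE was partially purified from rabbit lung and incubated with the synthetic substrate Hip-His-Leu. The hippuric acid product was measured spectrophotometrically. IC50 was read graphically from a range of inhibitor concentrations within the assay's linear range. Each determination was done in duplicate and repeated once.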

In assay [2] the test system is Rattus norvegicus. Put plainly: Tested for percent inhibition of maximum angiotensin I (AI) pressor response in rats on oral administration of 300 mg/kg after 2 hr. The format is functional. Summed up: (§1)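 Conscious catheterized SHR were prepared as for blood pressure recording. At set times after dosing, angiotensin I was injected intraarterially in 0.5 mL. The rise in arterial pressure was recorded and expressed as percent inhibition of the angiotensin I pressor response.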

In assay [3] the test system is Rattus norvegicus. In words: Tested for percent inhibition of maximum angiotensin I (AI) pressor response in rats on oral administration of 300 mg/kg after 4 hr. The format is functional. Summed up:
as §1

Assay [4] deals with Rattus norvegicus. Put plainly: Antihypertensive activity was measured in spontaneously hypertensive rat (SHR) by measuring the blood pressure on interarterial administration at dose of 1 mg/kg after 4 h. It is filed as functional, Artery. Summed up:
(§2)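 Conscious, fully ambulatory SHR (250–280 g) were fitted with an arterial catheter led through an infusion swivel inside a protective spring. After 24 h recovery from surgery, rats were housed singly. Mean arterial pressure was recorded continuously after dosing over a 6-h period, with later readings up to 24 h. Rats had chow and tap water freely under a 12-h light cycle.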

Assay [5] concerns Rattus norvegicus. In words: Antihypertensive activity was measured in spontaneously hypertensive rat (SHR) by measuring the maximum blood pressure when administered orally at dose of 10 mg/kg after 4 h. It is filed as functional. The following applies: route oral. In a few lines:
as §2

Assay [6] relates to Rattus norvegicus. In words: Antihypertensive activity was measured in spontaneously hypertensive rat (SHR) by measuring the blood pressure after 24 hours on interarterial administration at dose of 1 mg/kg; Not significant. It is filed as functional, organism-based. Further details: dose 1 mg/kg. To be noted: Artery. Summed up: as §2
A further assay deals with T2, Thromboxane-A synthase (Homo sapiens, UniProt P24557).
T2 sequence (P24557 whole entry): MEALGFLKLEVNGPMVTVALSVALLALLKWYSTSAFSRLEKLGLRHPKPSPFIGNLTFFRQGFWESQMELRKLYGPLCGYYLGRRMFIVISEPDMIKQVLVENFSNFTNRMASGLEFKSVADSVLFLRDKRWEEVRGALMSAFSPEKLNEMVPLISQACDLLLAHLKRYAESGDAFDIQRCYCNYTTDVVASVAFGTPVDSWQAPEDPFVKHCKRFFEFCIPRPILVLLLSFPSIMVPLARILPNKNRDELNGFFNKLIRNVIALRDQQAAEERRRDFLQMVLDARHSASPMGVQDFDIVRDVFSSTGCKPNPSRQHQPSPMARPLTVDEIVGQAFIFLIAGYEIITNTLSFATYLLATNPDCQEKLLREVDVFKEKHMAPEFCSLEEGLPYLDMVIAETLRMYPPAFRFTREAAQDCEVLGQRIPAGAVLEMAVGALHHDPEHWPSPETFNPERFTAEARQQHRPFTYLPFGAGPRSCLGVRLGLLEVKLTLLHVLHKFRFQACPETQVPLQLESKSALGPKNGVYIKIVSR
In words: Tested for 50% inhibition of thromboxane synthase (TxS) in human platelets (in vitro). In a few lines: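 IC50 was obtained graphically from a range of compound concentrations within the linear range of the assay. Determinations were made in duplicate and repeated once.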

Assay [7] is filed under the species Rattus norvegicus. To be noted: 10 mg/kg.

Take `Cn1c(-c2cccnc2)c(CCCCCC(=O)N2CCC(NCCCC[C@H](N[C@@H]3CCc4ccccc4N(CC(=O)[O-])C3=O)C(=O)[O-])CC2)c2cc(Cl)ccc21.[Na+].[Na+]`: the negative logarithm of the IC50 (pIC50) in assay [1] was 7.92; against Thromboxane-A synthase, 7.70. The inhibition in vivo at 300 mg/kg with Rattus norvegicus [2] came to 76%; in the assay on Rattus norvegicus [3], 51%. Moreover, the “Max delta BP” value with Rattus norvegicus [4] is -24 mmHg; in the assay with Rattus norvegicus [5], -35 mmHg. Besides, the Delta blood pressure entry in the assay with Rattus norvegicus [6] and in the assay listed under Rattus norvegicus [7] was “inactive” each time.
